Measured values pooled from the literature.
Each line is one published result; the experiments were not run side by side.

`CCOP(=O)(OCC)[C@@H]1C[C@H](n2cc(-c3ccccc3F)nn2)ON1C` gave a CC50 of over 250 µM (human T-lymphocyte; cell growth or viability; 72 h).
`O=C(c1ccc(Oc2ccccc2)cc1Cl)c1c[nH]c2ncnc(N[C@@H]3CC[C@@H](CO)OC3)c12` gave an AUC(0-t) of 82700 ng·h/mL (cynomolgus monkey, plasma; oral, 10 mg/kg, single dose).
With `c1ccc(-c2nc(N3CCC(c4ccccn4)C3)c3ccccc3n2)nc1` (stereo not drawn) the MRT(0-t) was 3 h (female BALB/c mouse, plasma; oral, 50 mg/kg).
`COc1ccc(CCN2CCC(Nc3nc4ccccc4n3Cc3ccc(F)cc3)CC2)cc1` gave a viability of 2% (HepG2; cell growth or viability, resazurin; 100 µM, 24 h).
The CC50 of `CCOP(=O)(OCC)[C@@H]1C[C@@H](n2cc(-c3ccccc3)nn2)ON1C` (racemic) is reported as over 250 µM (human T-lymphocyte; cell growth or viability; 72 h).
The AUC(0-t) of `CN(C(=O)n1cnc(-c2ccc[n+]([O-])c2)c1)C1CCCCC1` is reported as 452 ng·h/mL (male cynomolgus monkey, plasma; oral, 0.3 mg/kg).
For `COc1ccc2nccc(N3CCc4c(cc(Cn5ccnc5)cc4-c4cn(C)nc4C(F)(F)F)C3=O)c2c1`, the MRT(0-inf) was 0.6 h (male CD-1 mouse, plasma; intravenous, 3 mg/kg).
With `Nc1cc(CNC(=O)c2cc3[nH]ccc3cc2Cl)cc(C(F)(F)F)c1` the viability was under 50% (HEK-293T; cell growth or viability; 100 µM, 24 h).
For `CCc1cc(OC)c2nccc(N3CCc4c(cc(Cn5ccnc5)cc4-c4cn(C)nc4C(F)(F)F)C3=O)c2c1`, the MRT(0-inf) was 3.9 h (male CD-1 mouse, plasma; oral, 150 mg/kg).
For `CCN(CC)C(=O)[C@@]1(c2ccccc2)C[C@H]1CN`, the AUC(0-t) was 40000 ng·h/mL (male cynomolgus monkey, plasma; oral, 30 mg/kg).
The viability of `COc1ccc2c(c1)c1c(n2CO)CN2CCc3cc(OC)c(OCC(F)(F)F)cc3C2C1` (stereo not drawn) is reported as 74.7% (HepG2; cell growth or viability; 20 µM, 24 h).
`Cc1ccc2cncc(N3CCc4c(cc(Cn5ccnc5)cc4-c4cn(C)nc4C(F)(F)F)C3=O)c2c1` gave an MRT(0-inf) of 0.9 h (male CD-1 mouse, plasma; intravenous, 3 mg/kg).
